From PMC6990463 (Cellular physiology and biochemistry : international …, 2019)
Peptide text beside a SMILES is read from it. * marks the point of attachment. Cbz = O=C(OCc1ccccc1)*; CH2F = FC*

Tests used:
metastatic melanoma = conditions: BRAF-mutant metastatic melanoma; cited from earlier work
WM266–4 = assay: Cell viability assay; type: cell-based, human; conditions: for WM266–4 viability, inhibitor alone: 50 μM inhibitor, 72 h
sXBP1 = assay: ER stress assay; type: cell-based, human; conditions: 60 μM STF-83010 pre-treatment 3 h
In short: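 WM266–4 cells (0.2 × 10^6, E-MEM + 10% FBS, 24-well) pre-treated 24 h after seeding with 60 μM STF-83010 or vehicle for 3 h. RNA extracted with TRI reagent; amplified products run on 2% agarose with GelGreen and quantified. sXBP-1 expressed as % of total XBP-1 (sXBP-1 + XBP-1).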

M14 = assay: Cell viability assay; type: cell-based; conditions: Homo sapiens, M14, 72 h, read-out: IC50, viability M14 (M)
SKMEL28 = conditions: read-out: IC50, viability SKMEL28; V600E BRAF/R24C CDK4 primary; cited from earlier work
WM115 = assay: Cell viability assay; type: cell-based; conditions: Homo sapiens, WM-115, 72 h, read-out: IC50, viability WM115 (F)
SKMEL2 = assay: Cell viability assay; type: cell-based; conditions: Homo sapiens, SK-MEL-2, 72 h, read-out: IC50, viability SKMEL2 (M)
In short: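 Cells plated in 384-well format. Test compound as a 10-point 1:3 dilution series prepared from 300 μM; dabrafenib as assay control. Incubated 72 h at 37 °C, 5% CO2. CellTiter-Glo added for 15 min at room temperature; luminescence read. Viability normalised to media-only (0%) and DMSO-treated cells (100%). S/B, CV and Z′ computed per plate.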

WM266–4 cells = assay: Annexin V flow cytometry assay; type: cell-based, human; conditions: 4 h, staurosporine 1 μM
In short: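 WM266–4 cells (1,000,000/flask, EMEM + 10% FBS + 1% pen/strep) adhered overnight. 24 h after plating, optional 2 h pre-treatment with Z-VAD-FMK 10 μM. Test compound 100 μM or staurosporine 1 μM (control) for 4, 24 and 48 h. Adherent plus floating cells pooled, Annexin V-FITC stained, and viable, necrotic, early and late apoptotic cells counted by flow cytometry.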

cleaved lamin A/C = assay: Western blotting for Lamin A/C in WM266–4 cells; type: cell-based, human; conditions: LY294002 10 μM, 2155–14 100 μM
In short: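 WM266–4 cells (1 × 10^6, E-MEM + 10% FBS, 6 cm plates) pre-treated after 24 h with caspase inhibitors for 3 h or autophagy inhibitors (LY294002 10 μM, hydroxychloroquine) for 1 h. Test compound given at various doses and times, with or without inhibitors; controls staurosporine 1 μM, rapamycin 10 μM + chloroquine 5 μM. Lysates blotted with polyclonal lamin A/C antibody (1:1000).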

LC3-II = assay: Western blotting for LC3 in WM266–4 cells; type: cell-based, human
In short: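 1 × 10^6 cells seeded (WM266–4 in E-MEM, M14 in RPMI-1640; + 10% FBS) in 6 cm plates. Test compound at various doses and times; controls rapamycin 10 μM + chloroquine 5 μM, staurosporine 1 μM. Lysates blotted with polyclonal LC3 A/B antibody (1:1000); bands normalised to β-actin, as fold of untreated; n=3.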

PC-3 cells = conditions: read-out: IC50, apoptotic cell death of PC-3 cells; cited from earlier work

For `CC(C)(C)c1nc(-c2cccc(NS(=O)(=O)c3c(F)cccc3F)c2F)c(-c2ccnc(N)n2)s1` [dabrafenib], the “median progression-free survival (PFS)” value (metastatic melanoma) is given as 6.9 months.

For Cbz-Val-Ala-Asp-CH2F, the “WM266–4 viability, inhibitor alone” value (WM266–4) was “completely inhibited cell viability”.

In the case of `O=S(=O)(N=Cc1c(O)ccc2ccccc12)c1cccs1` [STF-83010], the “effect on sXBP1 formation by 2155–14” value (sXBP1) is reported as “inhibited”.

In the case of `CCCS(=O)(=O)Nc1ccc(F)c(C(=O)c2c[nH]c3ncc(-c4ccc(Cl)cc4)cc23)c1F` [vemurafenib], the “median progression-free survival (PFS)” value (metastatic melanoma) is listed as 6.9 months, the IC50 (M14) is listed as 1e-06 ± 2e-07 M and the IC50 (WM266–4; Homo sapiens, WM 266-4, 72 h, read-out: IC50, viability WM266–4 (F)) is listed as 3 ± 0.4 µM. For the same compound, the IC50 (SKMEL28) was 4.6 µM, the IC50 (WM115) was 5 ± 0.9 µM and the IC50 (SKMEL2) was 1.4e-06 ± 7e-07 M.

With `CN[C@@H]1C[C@H]2O[C@@](C)([C@@H]1OC)n1c3ccccc3c3c4c(c5c6ccccc6n2c5c31)C(=O)NC4` [staurosporine] the apoptosis detection (WM266–4 cells) was “apoptosis was detected”.

With `CC(C)[C@H](NC(=O)OCc1ccccc1)C(=O)N[C@H](C=O)Cc1ccccc1` [MDL-28170] (Cbz-Val-Phe-aldehyde) the “WM266–4 viability 24 h after addition of 2155–14, inhibitor pre-incubation” value (WM266–4; caspase inhibitors 10 μM, calpain inhibitors 25 μM, 2155–14 100 μM) was “further decreased cell viability”.

In the case of `O=c1cc(N2CCOCC2)oc2c(-c3ccccc3)cccc12` [LY294002], the “effect of pre-treatment on cleaved lamin A/C levels in cells treated with 2155–14” value (cleaved lamin A/C) is reported as “no effect”, the “LC3-II levels, fold of untreated control” value (LC3-II; LY294002 10 μM alone) is reported as 20 fold and the “LC3-II levels, fold of untreated control” value (LC3-II; combination of LY294002 10 μM and 2155–14 100 μM) is reported as ~ 40 fold.

In the case of `O=c1c(O)c(-c2ccc(O)c(O)c2)oc2cc(O)cc(O)c12` [quercetin], the IC50 (PC-3 cells) is given as 100 µM.

For “Z-IETD-FMK: selective caspase 8 inhibitor”, the “WM266–4 viability, inhibitor alone” value (WM266–4) was “completely inhibited cell viability” and the “WM266–4 cells viable, 2155–14 in combination with inhibitor” value (WM266–4; 48 h, 2155–14 100 μM, caspase inhibitors 10 μM, calpain inhibitor 25 μM) was 25%.
